PvdQ acylase: P. aeruginosa PvdQ acylase inhibition; purified PvdQ acylase, fluorescence plate reader; inhibition, % at 10 µM; 0.063% of 340,000 active; in the data active means inhibition above about 30%, passing the limit was not always enough;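 further: 0% = vehicle neutral wells and 100% = reference inhibitor wells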
CaV13 ICDI inh: Disruptors of the CACNA1D IQ motif to Ca2+-dependent inactivation inhibitor domain association, primary screening, Förster resonance energy transfer in intact living …. 0.098% of 340,000 active. HEK cells, CFP/YFP FRET ICDI-IQ, plate reader, 10 min; percent FRET-ratio fall versus neutral wells. inhibition, % at 12.3 µM;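 active means mean replicate inhibition of at least 30% and at least 1% of replicates passing that level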;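 further: 0% = median of the neutral control wells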
Xi reactivation: X-chromosome reactivation activator; XiGFP mouse fibroblasts, % GFP-positive cells imaging, 3 d; cells co-treated with 5-aza-dC sensitizer; scaled so ellipticine positive control = 100%; activation, % at 7.58 µM; 0.055% of 360,000 active;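 active means mean normalized replicate activation at least 10% and every replicate at or above 10%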;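 further: 0% = median of on-plate neutral control wells and 100% = ellipticine 6 µM median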
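Assay system: SV40-immortalized XiGFP fibroblast cells, line 68-5-11; buffer or medium: DMEM plus 5-aza-dC sensitizer; compound: one concentration, pinned; timing: compounds 3 days, fix/stain 15 min at room temperature; benchmarks: positive control ellipticine, 6 µM final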
ERAP1 inh: inhibitors of human ERAP1 aminopeptidase | Q9NZ08 | recombinant ERAP1, Leu-AMC fluorescence, 60 min | inhibition, % at 10.7 µM | 0.15% of 340,000 active;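 active means mean replicate inhibition of at least 30%, or all replicates individually reaching that 30% level; inactive means mean below 30% and not every replicate reaching it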;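 further: 0% = neutral control wells and 100% = L-leucinethiol positive control wells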
Target sequence (Q9NZ08 whole entry, looked up): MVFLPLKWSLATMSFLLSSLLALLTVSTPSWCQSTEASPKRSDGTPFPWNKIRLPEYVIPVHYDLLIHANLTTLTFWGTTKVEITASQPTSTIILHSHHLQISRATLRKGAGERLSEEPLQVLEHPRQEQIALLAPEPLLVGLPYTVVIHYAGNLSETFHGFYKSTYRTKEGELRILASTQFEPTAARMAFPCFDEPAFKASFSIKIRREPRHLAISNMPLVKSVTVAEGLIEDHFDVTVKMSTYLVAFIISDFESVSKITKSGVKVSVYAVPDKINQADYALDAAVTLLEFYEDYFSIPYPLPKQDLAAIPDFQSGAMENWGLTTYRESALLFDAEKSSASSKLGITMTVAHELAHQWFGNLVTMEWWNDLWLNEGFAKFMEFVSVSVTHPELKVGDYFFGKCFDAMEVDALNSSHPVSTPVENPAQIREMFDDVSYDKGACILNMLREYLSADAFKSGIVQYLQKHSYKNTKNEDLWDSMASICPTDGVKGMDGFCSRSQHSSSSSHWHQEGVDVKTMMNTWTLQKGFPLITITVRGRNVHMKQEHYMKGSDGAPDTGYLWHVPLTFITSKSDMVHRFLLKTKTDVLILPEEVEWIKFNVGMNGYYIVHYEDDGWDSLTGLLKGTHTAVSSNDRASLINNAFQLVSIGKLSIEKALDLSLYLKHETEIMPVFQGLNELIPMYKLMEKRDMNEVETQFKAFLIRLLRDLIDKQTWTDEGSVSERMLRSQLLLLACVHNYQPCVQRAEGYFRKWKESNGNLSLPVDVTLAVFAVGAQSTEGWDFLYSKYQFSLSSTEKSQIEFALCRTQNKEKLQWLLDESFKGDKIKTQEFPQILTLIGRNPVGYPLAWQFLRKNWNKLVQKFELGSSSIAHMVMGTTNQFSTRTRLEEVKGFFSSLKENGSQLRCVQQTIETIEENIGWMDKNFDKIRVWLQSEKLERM
Active calls of the source: *; ! = a repeat was not active. Compounds with a hit are over-represented: about 0.27% of the library has one in this group of screens.

For O=C(NS(=O)(=O)c1ccc(Cl)s1)c1ccccc1 the results were PvdQ acylase 4, CaV13 ICDI inh 46*, Xi reactivation 0 and ERAP1 inh 1.
`O=C(C[C@@H]1C[C@H]2c3cc(NC(=O)Nc4ccccc4F)ccc3O[C@H]2[C@@H](CO)O1)NCc1ccc(Oc2ccccc2)cc1` gave Xi reactivation 0.
Screening Cc1[nH]c2ccccc2c1C(=O)CN1C(=O)C(=O)N(Cc2ccco2)C1=O returned PvdQ acylase -10, CaV13 ICDI inh -3, Xi reactivation 0 and ERAP1 inh 33*.
C[C@@H]1CCC(=O)N(C[C@@H](C)CC#N)CC1 was read as PvdQ acylase -25, CaV13 ICDI inh 1, Xi reactivation 0 and ERAP1 inh 2.
`CCCCCCCCCCCCCCCC[n+]1cccc2ccccc21` gave PvdQ acylase 7, Xi reactivation 0 and ERAP1 inh 108*.
C[C@H](NC(=O)C[C@H]1CC[C@H]2[C@@H](COC[C@@H](O)CN2C(=O)Nc2ccccc2)O1)c1ccccc1 was read as Xi reactivation 1 and ERAP1 inh -2.
CCCCn1c(N)c(N(CCOC)C(=O)C2CCN(C(=O)c3ccc(Cl)cc3)CC2)c(=O)[nH]c1=O was read as PvdQ acylase 2, CaV13 ICDI inh -6, Xi reactivation 0 and ERAP1 inh 2.
Screening CCCCCCCCCCCCCCCC[n+]1cccc(C(=O)N(CC)CC)c1 returned PvdQ acylase 7, CaV13 ICDI inh -8, Xi reactivation 0 and ERAP1 inh 68*.
CC(NC(=O)/C(C#N)=C/c1ccco1)c1ccccc1 (stereo not given) was read as PvdQ acylase -14, CaV13 ICDI inh -3, Xi reactivation 0 and ERAP1 inh 0.
CC(C)CCN1C(=O)c2cccc3c(N)ccc(c23)C1=O was read as PvdQ acylase 7, CaV13 ICDI inh active, Xi reactivation 99* and ERAP1 inh 1.
`CCOC(=O)c1ccc2c(c1)[n+](CC)c(C)n2-c1ccccc1` gave PvdQ acylase 2, CaV13 ICDI inh -7, Xi reactivation 0 and ERAP1 inh 24.
COc1ccc(CN2C(=O)C(C)Nc3ncnc(N4CCOCC4)c32)cc1 (stereo not given) was read as PvdQ acylase -6, CaV13 ICDI inh -5, Xi reactivation 0 and ERAP1 inh 1.
CCN(CC)C1=CC2=CC(=C(C#N)C#N)CCC2CC1 (stereo not given) was read as PvdQ acylase -1, CaV13 ICDI inh 24, Xi reactivation 82* and ERAP1 inh 9.
c1ccc2sc(-c3ccc4c(c3)OCO4)nc2c1 was read as PvdQ acylase 49*.
Screening CCN(Cc1nc2cc(Cl)ccc2c(=O)[nH]1)C(=O)c1nn(C)c(=O)c2ccccc12 returned PvdQ acylase -13, CaV13 ICDI inh -3, Xi reactivation 0 and ERAP1 inh 63*.
Screening COc1ccc2c3c(n(C)c2c1)[C@H](CO)N(C(=O)c1ccc(F)cc1)CC31CCN(CC2CC2)CC1 returned Xi reactivation 0.
For Cc1[nH]c2ccccc2c1/C=N/Nc1nc(Nc2ccccc2)nc(N2CCOCC2)n1 the results were PvdQ acylase -8.
For C[C@H](CO)N1C[C@H](C)[C@H](CN(C)C(=O)Nc2cccc3ccccc23)Oc2ncc(C#Cc3cccc(F)c3)cc2C1=O the results were Xi reactivation -1 and ERAP1 inh -1.
`COc1ccc([C@@H]2C/C=C\C[C@@H](c3ccccc3)NC(=O)CCC(=O)N2)c(OC)c1` gave Xi reactivation 0.
`COc1ccccc1CCC(=O)Nc1ccc2c(c1)c(=O)n(C)n2C` gave CaV13 ICDI inh -5, Xi reactivation 0 and ERAP1 inh 38*.
`CCOC(=O)C1=C(O)/C(=C/c2cc(OC)c(O)c(OC)c2)SC1=Nc1ccc(OC)cc1` gave PvdQ acylase 3, CaV13 ICDI inh -8 and Xi reactivation 15*.
Screening COc1ccc(-c2ccc(OC)cc2)cc1 returned PvdQ acylase 52* and CaV13 ICDI inh -5.
For N#Cc1cc([N+](=O)[O-])ccc1Oc1cccc(/C=N/NC(=O)c2cccc(Cl)c2)c1 the results were PvdQ acylase 63*.
For Oc1ccc(Cl)cc1C1=NNC(c2cccs2)C1 (stereo not given) the results were PvdQ acylase 34*, CaV13 ICDI inh -16, Xi reactivation 1 and ERAP1 inh -4.
O=C(NC1=NN(c2ccccc2)CC1)Nc1ccccc1F was read as PvdQ acylase 1, CaV13 ICDI inh -6 and Xi reactivation 50*.
For O=c1[nH]c(=S)[nH]c2scc(-c3ccc(Br)cc3)c12 the results were PvdQ acylase -11, CaV13 ICDI inh -1 and Xi reactivation 0.
For O=C(N[C@@H]1CC[C@@H](CCn2cc(C3(O)CCCC3)nn2)O[C@@H]1CO)C1CCOCC1 the results were Xi reactivation 0 and ERAP1 inh 0.
Screening O=C(C[C@H]1CC[C@@H](NC(=O)Nc2ccccc2F)[C@@H](CO)O1)NCc1ccc(-c2ccccc2)cc1 returned Xi reactivation 0 and ERAP1 inh 0.
For CCOC(=O)c1ccc(N2Cc3ccccc3C2)cc1O the results were PvdQ acylase 63*, CaV13 ICDI inh -8 and ERAP1 inh 2.
For CCn1c(=NC(=O)CSC(C)=O)sc2cc(OC)ccc21 the results were PvdQ acylase -7, CaV13 ICDI inh 40*, Xi reactivation 0 and ERAP1 inh 3.
For CCOC(=O)c1c2ccc(OCC(=O)NN)cc2n2ccccc12 the results were PvdQ acylase -7, CaV13 ICDI inh active, Xi reactivation 0 and ERAP1 inh 4.
For Cc1cc(C)nc(N(C#N)Cc2ccc(Cl)cc2)n1 the results were PvdQ acylase 36*, CaV13 ICDI inh -6, Xi reactivation 0 and ERAP1 inh 0.
`O=C1N[C@@H](Cc2ccccc2)COCc2cn(nn2)CC[C@@H]1Cc1ccc(Cl)cc1` gave Xi reactivation 0.
`CO[C@H]1CN(C)C(=O)c2ccc(NC(=O)C3CCOCC3)cc2OC[C@H](C)N(Cc2cccnc2)C[C@@H]1C` gave Xi reactivation 0 and ERAP1 inh 3.
`COc1cc2c3nnc(-c4ccc(F)cc4)c-3cn(Cc3ccccc3F)c2cc1OC` gave PvdQ acylase 9, CaV13 ICDI inh -61, Xi reactivation 114* and ERAP1 inh -4.
Cn1c(=O)c(NC2CCCCC2)c2c3c(cccc31)C(=O)c1ccccc1-2 was read as PvdQ acylase -5, CaV13 ICDI inh -13, Xi reactivation 116* and ERAP1 inh -3.
Screening COc1ccccc1CN(C)C[C@H]1OCc2ccccc2-c2c(n(C)c3ccccc23)C(=O)N([C@H](C)CO)C[C@@H]1C returned Xi reactivation 0.
